Data on two molecules can be found in ChEMBL document CHEMBL4385646, “Structural development of 1H-pyrazolo-[3,4-b]pyridine-4-carboxylic acid derivatives as human peroxisome proliferator-activated receptor alpha (PPARα)-selective agonists” (Bioorg Med Chem Lett, 2019).

The test system of assay [1] is Rattus norvegicus. The experiment in a line: […] activity in fructose-challenged Sprague-Dawley rat assessed as increase in liver SLC25A20 mRNA expression at 30 mg/kg, po administered once daily via gavage for 2 weeks measured after 5 hrs fasting by SYBR green dye-based RT-PCR analysis. In kind it is functional, organism-based. In short, it runs like this:
(§1)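 Male rats were given 25% fructose in drinking water for 3 weeks. They then received 30 mg/kg/day orally in 0.5% methylcellulose (vehicle control) for 2 more weeks while fructose continued. Liver mRNA was measured by real-time RT-PCR, normalized to β2-microglobulin and set as 1 in the vehicle group. Values are means ± S.D.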

Assay [2] deals with Rattus norvegicus. As to the kind of experiment: […] activity in fructose-challenged Sprague-Dawley rat assessed as increase in liver ACOX1 mRNA expression at 30 mg/kg, po administered once daily via gavage for 2 weeks measured after 5 hrs fasting by SYBR green dye-based RT-PCR analysis. In kind it is functional, organism-based. In short, it runs like this:
as §1

Assay [3] has as its system Rattus norvegicus. The experiment in a line: […] activity in fructose-challenged Sprague-Dawley rat assessed as increase in liver ACADM mRNA expression at 30 mg/kg, po administered once daily via gavage for 2 weeks measured after 5 hrs fasting by SYBR green dye-based RT-PCR analysis. It is filed as functional, organism-based. In short, it runs like this: as §1

Assay [4] concerns Rattus norvegicus. The experiment in a line: […] activity in fructose-challenged Sprague-Dawley rat assessed as increase in liver CPT1A mRNA expression at 30 mg/kg, po administered once daily via gavage for 2 weeks measured after 5 hrs fasting by SYBR green dye-based RT-PCR analysis. It is filed as functional, organism-based. In short, it runs like this:
as §1

The subject of assay [5] is Rattus norvegicus. The experiment in a line: […] activity in fructose-challenged Sprague-Dawley rat assessed as reduction in serum triglyceride level at 30 mg/kg, po administered once daily via gavage for 2 weeks measured after 5 hrs fasting. In kind it is functional, organism-based. In short, it runs like this:
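Male rats had 25% fructose in drinking water for 3 weeks, then oral dosing at 30 mg/kg/day for 2 weeks with fructose continued. The vehicle group got 0.5% methylcellulose. Serum triglyceride was measured after the 2-week treatment.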

The target of assay [6] is T1, Peroxisome proliferator-activated receptor alpha (Homo sapiens) (UniProt Q07869).
T1 sequence (whole entry): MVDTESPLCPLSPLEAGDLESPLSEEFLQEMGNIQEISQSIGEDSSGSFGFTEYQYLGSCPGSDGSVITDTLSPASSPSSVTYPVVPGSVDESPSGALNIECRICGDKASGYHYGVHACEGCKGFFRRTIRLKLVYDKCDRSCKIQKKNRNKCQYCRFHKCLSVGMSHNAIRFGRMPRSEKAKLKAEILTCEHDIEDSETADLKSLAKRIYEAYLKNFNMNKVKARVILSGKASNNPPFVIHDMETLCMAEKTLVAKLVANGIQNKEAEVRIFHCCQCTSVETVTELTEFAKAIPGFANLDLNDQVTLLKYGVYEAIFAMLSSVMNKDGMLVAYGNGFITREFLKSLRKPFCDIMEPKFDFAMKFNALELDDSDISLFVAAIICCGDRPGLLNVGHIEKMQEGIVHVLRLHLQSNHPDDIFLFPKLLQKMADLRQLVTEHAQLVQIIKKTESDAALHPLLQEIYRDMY
As to the kind of experiment: Transactivation of human GAL4-fused PPARalpha LBD expressed in human HepG2 cells at 1 uM after 24 hrs by dual renilla-luciferase reporter gene assay relative to fenofibrate. In kind it is cell-based. In short, it runs like this: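 HepG2 cells cotransfected with 4xUAS-tk-luc and pBIND-hPPARα. Cells treated 24 h with compound at 1 μM final; fenofibrate 10 μM served as reference and 0.1% DMSO as vehicle. Read-out by reporter gene luciferase assay.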
On the technique in general: In a reporter assay the amount or activity of a reporter protein is the signal.

Assay [7] has as its system Rattus norvegicus. As to the kind of experiment: […] activity in fructose-challenged Sprague-Dawley rat assessed as increase in liver ACOX1 mRNA expression at 10 mg/kg, po administered once daily via gavage for 2 weeks measured after 5 hrs fasting by SYBR green dye-based RT-PCR analysis. It is filed as functional, organism-based. In short, it runs like this: (§2)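 Male rats were given 25% fructose in drinking water for 3 weeks. They then received 10 mg/kg/day orally in 0.5% methylcellulose (vehicle control) for 2 more weeks while fructose continued. Liver mRNA was measured by real-time RT-PCR, normalized to β2-microglobulin and set as 1 in the vehicle group. Values are means ± S.D.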

Assay [8] has as its system Rattus norvegicus. As to the kind of experiment: […] activity in fructose-challenged Sprague-Dawley rat assessed as reduction in serum triglyceride level at 10 mg/kg, po administered once daily via gavage for 2 weeks measured after 5 hrs fasting. It is filed as functional, organism-based. In short, it runs like this:
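Male rats had 25% fructose in drinking water for 3 weeks, then oral dosing at 10 mg/kg/day for 2 weeks with fructose continued. The vehicle group got 0.5% methylcellulose. Serum triglyceride was measured after the 2-week treatment.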

Assay [9] has as its system Rattus norvegicus. The experiment in a line: […] activity in fructose-challenged Sprague-Dawley rat assessed as increase in liver ACADM mRNA expression at 10 mg/kg, po administered once daily via gavage for 2 weeks measured after 5 hrs fasting by SYBR green dye-based RT-PCR analysis. In kind it is functional, organism-based. In short, it runs like this:
as §2

Assay [10] has as its target T2, Peroxisome proliferator-activated receptor gamma (Homo sapiens) (UniProt P37231).
T2 sequence (whole entry): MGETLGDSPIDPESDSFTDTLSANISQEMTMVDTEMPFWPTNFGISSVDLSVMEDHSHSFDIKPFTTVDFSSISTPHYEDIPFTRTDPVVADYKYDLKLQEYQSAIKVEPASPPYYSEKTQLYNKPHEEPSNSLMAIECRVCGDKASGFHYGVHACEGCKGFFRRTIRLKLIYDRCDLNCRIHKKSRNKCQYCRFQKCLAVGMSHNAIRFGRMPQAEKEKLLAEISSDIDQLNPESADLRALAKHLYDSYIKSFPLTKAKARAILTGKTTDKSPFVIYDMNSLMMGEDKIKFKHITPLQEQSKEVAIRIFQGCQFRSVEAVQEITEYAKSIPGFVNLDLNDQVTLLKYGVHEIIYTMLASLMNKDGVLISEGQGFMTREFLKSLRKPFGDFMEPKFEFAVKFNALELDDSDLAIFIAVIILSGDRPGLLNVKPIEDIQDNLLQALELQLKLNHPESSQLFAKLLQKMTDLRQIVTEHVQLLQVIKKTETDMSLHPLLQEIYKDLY
As to the kind of experiment: Transactivation of human GAL4-fused PPARgamma expressed in human HepG2 cells at 30 uM after 24 hrs by renilla luciferase reporter gene assay. In kind it is cell-based. In short, it runs like this: (§3)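 HepG2 cells carried GAL4-fused human PPARγ or PPARδ, or mouse or rat PPARα, plus the 4xUAS-tk-luc reporter. Cells treated across a concentration range for 24 h. Luciferase normalized to Renilla activity and expressed as fold induction over vehicle, set as 1.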

Assay [11] in a line: Selectivity ratio of EC50 for rat GAL4-fused PPARalpha expressed in human HepG2 cells to EC50 for human GAL4-fused PPARalpha LBD expressed in human HepG2 cells. In kind it is cell-based.
In assay [12] the target is T1, Peroxisome proliferator-activated receptor alpha (Homo sapiens). The experiment in a line: Transactivation of human PPARalpha in human FLC4 cells assessed as upregulation of PDK4 mRNA expression after 48 hrs by SYBR green dye-based RT-PCR analysis. It is filed as cell-based. In short, it runs like this: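 FLC4 cells treated for 48 h with various concentrations. PDK4 mRNA measured by real-time RT-PCR, normalized to β2-microglobulin and set as 1 in vehicle. Values are means ± S.D.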

The test system of assay [13] is Rattus norvegicus. The experiment in a line: […] activity in fructose-challenged Sprague-Dawley rat assessed as increase in liver SLC25A20 mRNA expression at 10 mg/kg, po administered once daily via gavage for 2 weeks measured after 5 hrs fasting by SYBR green dye-based RT-PCR analysis. It is filed as functional, organism-based. In short, it runs like this: as §2

The nature of assay [14]: Selectivity ratio of EC50 for mouse GAL4-fused PPARalpha expressed in human HepG2 cells to EC50 for human GAL4-fused PPARalpha LBD expressed in human HepG2 cells. It is filed as cell-based.
For assay [15], the target named is Peroxisome proliferator-activated receptor alpha (Homo sapiens) (UniProt Q07869). As to the kind of experiment: Displacement of fluormone pan-PPAR green from GST-tagged human PPARalpha ligand binding domain after 3 hrs by TR-FRET assay. For orientation: Time-resolved FRET reads energy transfer from a long-lived donor to a nearby acceptor.
Assay [16] relates to Rattus norvegicus. The experiment in a line: […] activity in fructose-challenged Sprague-Dawley rat assessed as increase in liver CPT1A mRNA expression at 10 mg/kg, po administered once daily via gavage for 2 weeks measured after 5 hrs fasting by SYBR green dye-based RT-PCR analysis. It is filed as functional, organism-based. In short, it runs like this:
as §2

Assay [17] concerns the target T3, Peroxisome proliferator-activated receptor delta (Homo sapiens) (UniProt Q03181).
T3 sequence (whole entry): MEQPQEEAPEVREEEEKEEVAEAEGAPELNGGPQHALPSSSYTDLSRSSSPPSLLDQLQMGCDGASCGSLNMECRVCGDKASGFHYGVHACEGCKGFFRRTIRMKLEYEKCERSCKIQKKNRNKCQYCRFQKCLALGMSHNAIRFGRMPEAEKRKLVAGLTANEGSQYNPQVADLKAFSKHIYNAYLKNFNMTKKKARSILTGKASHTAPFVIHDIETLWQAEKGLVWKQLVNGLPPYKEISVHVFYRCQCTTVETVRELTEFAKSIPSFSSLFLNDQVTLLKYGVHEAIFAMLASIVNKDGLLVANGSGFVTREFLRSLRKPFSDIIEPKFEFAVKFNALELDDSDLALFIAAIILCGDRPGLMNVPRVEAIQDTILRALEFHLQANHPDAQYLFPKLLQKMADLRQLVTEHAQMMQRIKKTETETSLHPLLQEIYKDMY
As to the kind of experiment: Transactivation of human GAL4-fused PPARdelta expressed in human HepG2 cells after 24 hrs by dual renilla-luciferase reporter gene assay. In kind it is cell-based. In short, it runs like this:
as §3

For assay [18], the target named is T1, Peroxisome proliferator-activated receptor alpha (Homo sapiens). As to the kind of experiment: Transactivation of human PPARalpha LBD expressed in human HepG2 cells at 10 uM after 24 hrs in presence of PPARalpha antagonist by dual renilla-luciferase reporter gene assay. In kind it is cell-based. In short, it runs like this: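 Transfected HepG2 cells (4xUAS-tk-luc plus pBIND-hPPARα) were pretreated 1 h with graded GW6471 before agonist was added at 10 μM final. Reporter luciferase was read after treatment. Percent inhibition was calculated relative to activity without GW6471, taken as 100%.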

Each structure is given as a SMILES string. The source made the active and inactive calls. The rule behind the calls is not given here.

As to `CC(C)OC(=O)C(C)(C)Oc1ccc(C(=O)c2ccc(Cl)cc2)cc1`, the outcome in the assay with Rattus norvegicus [1], in the assay on Rattus norvegicus [2], with Rattus norvegicus [3], in the assay with Rattus norvegicus [4] and in the assay with Rattus norvegicus [5] was Active.
The molecule `Cc1cc(C(=O)O)c2c(C(C)C)nn(-c3ccc(Cl)cc3)c2n1` registered an activation relative to fenofibrate in [6] of 187. Also, the outcome (in the assay with Rattus norvegicus [7]; with Rattus norvegicus [8]; with Rattus norvegicus [9]; in assay [10]; in the assay on Rattus norvegicus [13]; in the assay with Rattus norvegicus [16]) was Active. The Ratio EC50 in assay [11] and in assay [14] was 20 each time. Further, the Activity entry in [12] is “Dose-dependent effect”. In [15], the inhibition entry is “Dose-dependent effect”. Further, the result in [17] and in assay [18] was inactive.
